In ChEMBL document CHEMBL4610084, “Antibacterial and ATP Synthesis Modulating Compounds from Salvia tingitana” (2020):
In brackets after ≈: the same amount, converted by molar mass.

Test system: Enterococcus faecalis
Experiment: Antibacterial activity against Vancomycin resistant Enterococcus faecalis MB51 after 24 hrs by microdilution assay
Format: functional
Details: MB51, 24 h
In short: (§1)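 Broth microdilution MIC, run as in an earlier cited report. Strains are clinical isolates identified by standard methods and MALDI-TOF; E. faecalis MB19 and MB51 are Ligurian seawater isolates. Highest concentration tested was 128 μg/mL. MICs are given in μg/mL and μM, with oxacillin and vancomycin as reference antibiotics.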

SMILES | MIC [µM]
COc1ccc(-c2cc(=O)c3c(O)c(OC)c(OC)cc3o2)cc1O [EUPATORIN] | 372 (≈ 128 µg/mL)
CC1=CC(=O)OC1C/C=C(\C)CC[C@@H]1[C@@]2(C)CCC[C@@](C)(CO)[C@@H]2CC[C@@]1(C)O (some centres undefined) | 158 (≈ 63.9 µg/mL)

Test system: Enterococcus faecium
Experiment: Antibacterial activity against Enterococcus faecium MB3 after 24 hrs by microdilution assay
Format: functional
Details: MB3, 24 h
In short: (§2)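 Broth microdilution MIC against clinical or seawater-isolated strains (identified by standard procedures and MALDI-TOF), with compound solutions and testing as in earlier work. MIC reported in μg/mL and μM.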

SMILES | MIC
COc1ccc(-c2cc(=O)c3c(O)c(OC)c(OC)cc3o2)cc1O [EUPATORIN] | > 128 µg/mL
CC1=CC(=O)OC1C/C=C(\C)CC[C@@H]1[C@@]2(C)CCC[C@@](C)(CO)[C@@H]2CC[C@@]1(C)O (some centres undefined) | 317 µM

Test system: Enterococcus gallinarum
Experiment: Antibacterial activity against Vancomycin resistant Enterococcus gallinarum MB111 after 24 hrs by microdilution assay
Format: functional
Details: MB111, 24 h
In short: as §1

SMILES | MIC [µM]
COc1ccc(-c2cc(=O)c3c(O)c(OC)c(OC)cc3o2)cc1O [EUPATORIN] | 186 (≈ 64 µg/mL)
CC1=CC(=O)OC1C/C=C(\C)CC[C@@H]1[C@@]2(C)CCC[C@@](C)(CO)[C@@H]2CC[C@@]1(C)O (some centres undefined) | 158 (≈ 63.9 µg/mL)

Test system: Staphylococcus capitis
Experiment: Antibacterial activity against Methicillin-resistant Staphylococcus capitis MB71 after 24 hrs by microdilution assay
Format: functional
Details: MB71, 24 h
In short: as §1

SMILES | MIC
COc1ccc(-c2cc(=O)c3c(O)c(OC)c(OC)cc3o2)cc1O [EUPATORIN] | > 128 µg/mL
CC1=CC(=O)OC1C/C=C(\C)CC[C@@H]1[C@@]2(C)CCC[C@@](C)(CO)[C@@H]2CC[C@@]1(C)O (some centres undefined) | 317 µM

Test system: Staphylococcus aureus
Experiment: Antibacterial activity against Methicillin-resistant Staphylococcus aureus MB188 after 24 hrs by microdilution assay
Format: functional
Details: MB188, 24 h
In short: as §1

SMILES | MIC [µg/mL]
COc1ccc(-c2cc(=O)c3c(O)c(OC)c(OC)cc3o2)cc1O [EUPATORIN] | > 128
CC1=CC(=O)OC1C/C=C(\C)CC[C@@H]1[C@@]2(C)CCC[C@@](C)(CO)[C@@H]2CC[C@@]1(C)O (some centres undefined) | > 128

Test system: Enterococcus avium
Experiment: Antibacterial activity against Enterococcus avium MB119 after 24 hrs by microdilution assay
Format: functional
Details: MB119, 24 h
In short: as §2

SMILES | MIC [µM]
COc1ccc(-c2cc(=O)c3c(O)c(OC)c(OC)cc3o2)cc1O [EUPATORIN] | 186 (≈ 64 µg/mL)
CC1=CC(=O)OC1C/C=C(\C)CC[C@@H]1[C@@]2(C)CCC[C@@](C)(CO)[C@@H]2CC[C@@]1(C)O (some centres undefined) | 158 (≈ 63.9 µg/mL)

Test system: Staphylococcus hominis
Experiment: Antibacterial activity against Methicillin-resistant Staphylococcus hominis MB124 after 24 hrs by microdilution assay
Format: functional
Details: MB124, 24 h
In short: as §1

SMILES | MIC
COc1ccc(-c2cc(=O)c3c(O)c(OC)c(OC)cc3o2)cc1O [EUPATORIN] | > 128 µg/mL
CC1=CC(=O)OC1C/C=C(\C)CC[C@@H]1[C@@]2(C)CCC[C@@](C)(CO)[C@@H]2CC[C@@]1(C)O (some centres undefined) | 317 µM

Test system: Enterococcus casseliflavus
Experiment: Antibacterial activity against Vancomycin resistant Enterococcus casseliflavus MB159 after 24 hrs by microdilution assay
Format: functional
Details: MB159, 24 h
In short: as §1

SMILES | MIC [µM]
COc1ccc(-c2cc(=O)c3c(O)c(OC)c(OC)cc3o2)cc1O [EUPATORIN] | 372 (≈ 128 µg/mL)
CC1=CC(=O)OC1C/C=C(\C)CC[C@@H]1[C@@]2(C)CCC[C@@](C)(CO)[C@@H]2CC[C@@]1(C)O (some centres undefined) | 158 (≈ 63.9 µg/mL)

Test system: Enterococcus faecalis
Experiment: Antibacterial activity against Vancomycin resistant Enterococcus faecalis MB1 after 24 hrs by microdilution assay
Format: functional
Details: MB1, 24 h
In short: as §1

SMILES | MIC [µM]
COc1ccc(-c2cc(=O)c3c(O)c(OC)c(OC)cc3o2)cc1O [EUPATORIN] | 186 (≈ 64 µg/mL)
CC1=CC(=O)OC1C/C=C(\C)CC[C@@H]1[C@@]2(C)CCC[C@@](C)(CO)[C@@H]2CC[C@@]1(C)O (some centres undefined) | 317 (≈ 128 µg/mL)

Test system: Staphylococcus haemolyticus
Experiment: Antibacterial activity against Methicillin-resistant Staphylococcus haemolyticus MB115 after 24 hrs by microdilution assay
Format: functional
Details: MB115, 24 h
In short: as §1

SMILES | MIC [µg/mL]
COc1ccc(-c2cc(=O)c3c(O)c(OC)c(OC)cc3o2)cc1O [EUPATORIN] | > 128
CC1=CC(=O)OC1C/C=C(\C)CC[C@@H]1[C@@]2(C)CCC[C@@](C)(CO)[C@@H]2CC[C@@]1(C)O (some centres undefined) | > 128

Test system: Enterococcus durans
Experiment: Antibacterial activity against Enterococcus durans MB113 after 24 hrs by microdilution assay
Format: functional
Details: MB113, 24 h
In short: as §2

SMILES | MIC [µg/mL]
COc1ccc(-c2cc(=O)c3c(O)c(OC)c(OC)cc3o2)cc1O [EUPATORIN] | > 128
CC1=CC(=O)OC1C/C=C(\C)CC[C@@H]1[C@@]2(C)CCC[C@@](C)(CO)[C@@H]2CC[C@@]1(C)O (some centres undefined) | > 128

Test system: Staphylococcus epidermidis
Experiment: Antibacterial activity against Methicillin-resistant Staphylococcus epidermidis MB169 after 24 hrs by microdilution assay
Format: functional
Details: MB169, 24 h
In short: as §1

SMILES | MIC [µg/mL]
COc1ccc(-c2cc(=O)c3c(O)c(OC)c(OC)cc3o2)cc1O [EUPATORIN] | > 128
CC1=CC(=O)OC1C/C=C(\C)CC[C@@H]1[C@@]2(C)CCC[C@@](C)(CO)[C@@H]2CC[C@@]1(C)O (some centres undefined) | > 128

Test system: Enterococcus faecalis
Experiment: Antibacterial activity against Vancomycin resistant Enterococcus faecalis MB19 after 24 hrs by microdilution assay
Format: functional
Details: MB19, 24 h
In short: as §1

SMILES | MIC [µM]
COc1ccc(-c2cc(=O)c3c(O)c(OC)c(OC)cc3o2)cc1O [EUPATORIN] | 186 (≈ 64 µg/mL)
CC1=CC(=O)OC1C/C=C(\C)CC[C@@H]1[C@@]2(C)CCC[C@@](C)(CO)[C@@H]2CC[C@@]1(C)O (some centres undefined) | 79.2 (≈ 32 µg/mL)

Test system: Enterococcus faecium
Experiment: Antibacterial activity against Enterococcus faecium MB2 after 24 hrs by microdilution assay
Format: functional
Details: MB2, 24 h
In short: as §2

SMILES | MIC [µM]
COc1ccc(-c2cc(=O)c3c(O)c(OC)c(OC)cc3o2)cc1O [EUPATORIN] | 372 (≈ 128 µg/mL)
CC1=CC(=O)OC1C/C=C(\C)CC[C@@H]1[C@@]2(C)CCC[C@@](C)(CO)[C@@H]2CC[C@@]1(C)O (some centres undefined) | 317 (≈ 128 µg/mL)

Test system: Staphylococcus epidermidis
Experiment: Antibacterial activity against Methicillin-resistant Staphylococcus epidermidis MB165 after 24 hrs by microdilution assay
Format: functional
Details: MB165, 24 h
In short: as §1

SMILES | MIC
COc1ccc(-c2cc(=O)c3c(O)c(OC)c(OC)cc3o2)cc1O [EUPATORIN] | > 128 µg/mL
CC1=CC(=O)OC1C/C=C(\C)CC[C@@H]1[C@@]2(C)CCC[C@@](C)(CO)[C@@H]2CC[C@@]1(C)O (some centres undefined) | 317 µM

Test system: Staphylococcus saprophyticus
Experiment: Antibacterial activity against Staphylococcus saprophyticus MB41 after 24 hrs by microdilution assay
Format: functional
Details: MB41, 24 h
In short: as §2

SMILES | MIC
COc1ccc(-c2cc(=O)c3c(O)c(OC)c(OC)cc3o2)cc1O [EUPATORIN] | > 128 µg/mL
CC1=CC(=O)OC1C/C=C(\C)CC[C@@H]1[C@@]2(C)CCC[C@@](C)(CO)[C@@H]2CC[C@@]1(C)O (some centres undefined) | 317 µM

Test system: Staphylococcus simulans
Experiment: Antibacterial activity against Staphylococcus simulans MB94 after 24 hrs by microdilution assay
Format: functional
Details: MB94, 24 h
In short: as §2

SMILES | MIC [µg/mL]
COc1ccc(-c2cc(=O)c3c(O)c(OC)c(OC)cc3o2)cc1O [EUPATORIN] | > 128
CC1=CC(=O)OC1C/C=C(\C)CC[C@@H]1[C@@]2(C)CCC[C@@](C)(CO)[C@@H]2CC[C@@]1(C)O (some centres undefined) | > 128

Test system: Enterococcus faecium
Experiment: Antibacterial activity against Enterococcus faecium MB152 after 24 hrs by microdilution assay
Format: functional
Details: MB152, 24 h
In short: as §2

SMILES | MIC [µM]
COc1ccc(-c2cc(=O)c3c(O)c(OC)c(OC)cc3o2)cc1O [EUPATORIN] | 372 (≈ 128 µg/mL)
CC1=CC(=O)OC1C/C=C(\C)CC[C@@H]1[C@@]2(C)CCC[C@@](C)(CO)[C@@H]2CC[C@@]1(C)O (some centres undefined) | 158 (≈ 63.9 µg/mL)

Test system: Staphylococcus warneri
Experiment: Antibacterial activity against Methicillin-resistant Staphylococcus warneri MB74 after 24 hrs by microdilution assay
Format: functional
Details: MB74, 24 h
In short: as §1

SMILES | MIC
COc1ccc(-c2cc(=O)c3c(O)c(OC)c(OC)cc3o2)cc1O [EUPATORIN] | > 128 µg/mL
CC1=CC(=O)OC1C/C=C(\C)CC[C@@H]1[C@@]2(C)CCC[C@@](C)(CO)[C@@H]2CC[C@@]1(C)O (some centres undefined) | 317 µM

Test system: Staphylococcus lugdunensis
Experiment: Antibacterial activity against Staphylococcus lugdunensis MB96 after 24 hrs by microdilution assay
Format: functional
Details: MB96, 24 h
In short: as §2

SMILES | MIC [µg/mL]
COc1ccc(-c2cc(=O)c3c(O)c(OC)c(OC)cc3o2)cc1O [EUPATORIN] | > 128
CC1=CC(=O)OC1C/C=C(\C)CC[C@@H]1[C@@]2(C)CCC[C@@](C)(CO)[C@@H]2CC[C@@]1(C)O (some centres undefined) | > 128

Test system: Staphylococcus aureus
Experiment: Antibacterial activity against Methicillin-resistant Staphylococcus aureus MB18 after 24 hrs by microdilution assay
Format: functional
Details: MB18, 24 h
In short: as §1

SMILES | MIC
COc1ccc(-c2cc(=O)c3c(O)c(OC)c(OC)cc3o2)cc1O [EUPATORIN] | > 128 µg/mL
CC1=CC(=O)OC1C/C=C(\C)CC[C@@H]1[C@@]2(C)CCC[C@@](C)(CO)[C@@H]2CC[C@@]1(C)O (some centres undefined) | 317 µM

Test system: Enterococcus faecalis
Experiment: Antibacterial activity against Enterococcus faecalis MB76 after 24 hrs by microdilution assay
Format: functional
Details: MB76, 24 h
In short: as §1

SMILES | MIC [µM]
COc1ccc(-c2cc(=O)c3c(O)c(OC)c(OC)cc3o2)cc1O [EUPATORIN] | 186 (≈ 64 µg/mL)
CC1=CC(=O)OC1C/C=C(\C)CC[C@@H]1[C@@]2(C)CCC[C@@](C)(CO)[C@@H]2CC[C@@]1(C)O (some centres undefined) | 158 (≈ 63.9 µg/mL)
